# MsrA inh: bovine MsrA inhibition; purified bovine MsrA, absorbance read-out; inhibition, % at 15.5 µM; actives 0.75% (n = 360,000);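 note: 0% = vehicle wells with enzyme and 100% = reference inhibitor wells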
# proCasp3 act: activates human procaspase-3. recombinant procaspase-3 D3A, Ac-DEVD-pNA absorbance 405 nm. actives 0.11% (n = 330,000). activation, % at 8.5 µM;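 active = activation above the mean of all tested compounds plus 3 SD, cut at about 21% in these data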;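 note: 0% = DMSO alone and 100% = DMSO wells spiked with extra 5 µM PC-3 D3A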
# Target sequence (P42574 whole entry D9A/D28A/D175A): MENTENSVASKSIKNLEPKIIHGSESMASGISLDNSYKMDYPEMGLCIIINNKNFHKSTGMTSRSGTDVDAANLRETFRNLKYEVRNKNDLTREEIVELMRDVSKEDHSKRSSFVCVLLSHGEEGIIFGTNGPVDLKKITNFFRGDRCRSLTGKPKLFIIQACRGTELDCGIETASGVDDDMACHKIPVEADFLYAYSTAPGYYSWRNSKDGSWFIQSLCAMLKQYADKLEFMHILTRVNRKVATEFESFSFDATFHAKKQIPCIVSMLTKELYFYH
#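 material = Procaspase-3 D3A mutant | probe or stimulus = Ac-DEVD-pNA | compound = single dose, 8.5 µM nominal compound, 0.8% DMSO | timing = 1 h preincubation, 2 h reaction | measured by = 405 nm absorbance of p-nitroaniline, reads at 0 and 120 min | benchmarks = DMSO-only low control, 5 µM PC-3 D3A high control | repeats = singlicate, each compound tested once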
# procasp7 counter: counter-screen: procaspase-7 (human) activation; P55210; recombinant procaspase-7, Ac-DEVD-pNA absorbance 405 nm; D23A/D198A/D206A triple mutant, cannot self-cleave; scale: DMSO 0, 5 µM enzyme 100; activation, % at 8.5 µM; actives 0.093% (n = 330,000);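 active = percent activation above the screen-wide mean plus 3 SD, cut at about 25% in these data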
#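 signal = Epi-absorbance of released pNA at 405 nm, two timepoints | assay system = Uncleavable procaspase-7 mutant enzyme | reagent = Ac-DEVD-pNA substrate, 400 µM as added | times = 1 h enzyme–compound preincubation and 2 h substrate reaction, both 25 °C | benchmarks = low DMSO alone, high DMSO plus 5 µM PC-7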
# bovine MsrA act: activates bovine MsrA enzyme; purified bovine MsrA, absorbance read-out; activation, % at 10.6 µM; actives 0.3% (n = 360,000); in the data active = activation above about 7.5%;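 note: 0% = vehicle and 100% = reference activator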
# MsrA inh confirm: confirmation of bovine MsrA inhibitors; purified bovine MsrA, absorbance read-out; inhibition, % at 15.5 µM; shares compounds with MsrA inh; actives 41% (n = 2,300);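 note: coupled to thioredoxin reductase with NADPH and selenocystamine and DMSO as substrate; 0% = vehicle only and 100% = full effect of reference inhibitor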
# Numbers without * were called inactive; . = no result given. An excerpt weighted towards active compounds, which were near 1.2% of everything screened. Cut-off read from the data, not from the text of the source, unless noted: active = inhibition above about 4.5%; inactive = the rest.
SMILES,MsrA inh,proCasp3 act,procasp7 counter,bovine MsrA act,MsrA inh confirm
N#Cc1c(-c2cccc(Cl)c2)[nH]c(=S)[nH]c1=O,3.3,-6.0,7.6,5.0,.
CCN1C(=O)/C(=C\N(C)C)NC1=S,5.0*,3.3,5.7,-7.4,2.8
Cc1ccsc1/C=C1\SC(N)=NC1=O,5.0*,-0.2,8.7,-7.7,3.6
Cc1cc(C)n(C(=O)c2cc3sccc3[nH]2)n1,4.7*,-0.6,4.5,-2.3,4.5
COc1cccc(N2CCN(C(=S)Nc3ccccc3OC)CC2)c1,1.6,4.3,11.2,-2.4,.
Cc1ccc(-n2c(=S)sc3c(=O)n(-c4ccc(F)cc4)c(SCC(=O)O)nc32)cc1C,5.3*,1.1,3.1,-6.0,1.9
COc1ccc(/C=C/C(=O)NC(=S)NNC(=O)c2ccco2)cc1,5.5*,-0.3,-4.6,0.9,4.9*
Cc1ccc(C(=O)N/N=C\c2cccn2C)cn1,7.8*,5.6,-2.4,-11.3,4.7*
CC(=O)OCCn1c(C)[n+](CCOC(C)=O)c2cc(Cl)c(Cl)cc21,2.0,-2.4,12.2,-2.0,.
O=C(N/N=C/c1ccc2c(c1)OCO2)c1cccc(NC(=O)c2ccccc2Cl)c1,2.0,-2.0,8.5,1.6,.
COC(=O)[C@]12C[C@H](CC(=O)N3CCCCC3)C(=O)N(Cc3ccccc3)C1=C[C@H](C(C)(C)C)O[C@@H]2C,1.0,.,.,.,.
Clc1ccccc1CSc1nnc(-c2ccccn2)n1Cc1ccco1,0.8,-10.8,-11.8,-5.1,.
Cc1cc(O)cc(=O)n1-c1ccc(Cl)c(C(F)(F)F)c1,-0.6,.,.,.,.
CC(=O)C1=C(C)N(Cc2ccc(F)cc2)C(=S)NC1c1ccc(Cl)cc1 (stereo not given),-0.2,.,.,.,.
Cc1cc(C(F)(F)F)c(C#N)c(SCC(=O)Nc2nc3ccccc3s2)n1,-0.7,-3.1,-8.0,-6.6,.
COc1cc(/C=C/C(=O)OC(C)C(=O)Nc2c(C)n(C)n(-c3ccccc3)c2=O)ccc1O (stereo not given),5.9*,4.9,-1.3,-6.8,3.1
Cc1ccccc1N=C1c2ccccc2C(=O)C1[N+](=O)[O-] (stereo not given),5.8*,0.2,5.1,-1.9,4.0
Cc1ccc2c(c1)C(O)(CC(=O)/C=C/C=C/c1ccccc1)C(=O)N2 (stereo not given),6.3*,-1.7,0.2,-6.6,3.9
Cc1[nH]c2ccccc2c1CC(=O)Nc1ccc(Nc2cccnc2)c(-c2ccc(OC(F)(F)F)cc2)c1,1.6,.,.,.,.
Cc1ccccc1CN1[C@@H](C)[C@H](c2ccccc2)Oc2cccc(N3CCCC3)c2S1(=O)=O,3.1,.,.,.,.
O=[N+]([O-])c1ccc(O)c(C=Nc2cccc3ccccc23)c1,1.9,-9.2,-15.4,-0.4,.
N#CC(c1ccc(O)cc1)N1CCN(C(C#N)c2ccc(O)cc2)CC1 (stereo not given),5.0*,.,.,-4.7,1.2
Cc1ccc(S(=O)(=O)NCCN=Cc2ccc(N(C)C)cc2)cc1,4.9*,-3.7,-8.9,-5.9,4.3
CCN(CC)c1ccc(C=NCCc2ccc(S(N)(=O)=O)cc2)cc1,4.7*,5.1,6.3,-12.4,2.5
O=C(N/N=C/c1ccc[nH]1)c1c[nH]c2ccccc12,5.8*,.,.,-12.5,4.0
SMILES,MsrA inh,proCasp3 act,procasp7 counter,bovine MsrA act,MsrA inh confirm
N/C(=N\N=C\c1ccc(O)cc1)c1nonc1N,6.4*,-9.9,-1.2,-2.2,3.7
O=[N+]([O-])c1cc([N+](=O)[O-])c2n[nH]c(-c3ccccc3)c2c1,5.2*,3.3,1.1,-1.8,4.5
CC1Cc2cc(/C=C3/SC(=S)N(C)C3=O)ccc2O1 (stereo not given),0.9,-17.7,3.8,-0.7,.
Cc1[nH]nc2c1C(c1ccc(F)cc1)N(Cc1ccccc1)C2=O (stereo not given),-0.3,.,.,.,.
CCN(CC)c1ccc(/C=N/NS(=O)(=O)c2ccc(CNC(C)=O)cc2)cc1,6.2*,-1.5,-7.6,-4.2,2.0
COC(=O)CC#C[C@H](C)[C@@H](NS(=O)(=O)c1ccc(C)cc1)C1CCCCC1,-0.2,.,.,.,.
O=c1nc(N2CCOCC2)nc(N/N=C/c2ccc3c(c2)OCO3)[nH]1,5.5*,11.7,7.8,-1.7,1.6
C/C(CCC(C)C)=N\Nc1ccc(S(N)(=O)=O)cc1[N+](=O)[O-],10.3*,-3.2,-1.3,-12.6,7.8*
COc1ccc(/C=C\C(=O)c2c(O)ccc3c(C)cc(=O)oc23)cc1OC,5.2*,2.7,2.2,-3.5,4.3

# Screening results deposited in PubChem BioAssay by The Scripps Research Institute Molecular Screening Center.
